# The list is not random: actives were taken first. Their share in the collection is about 4%.
# FN deposition inh = inhibitors of fibronectin matrix deposition, primary screen, AH1F cells, Alexa488-fibronectin fluorescence, plate reader; 350,000 tested, 0.086% active; inhibition, % at 12.6 µM; AH1F fibroblasts, overnight;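 active means mean inhibition across replicates of 30% or more, regardless of how many single replicates reach that level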;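 further: positive control wells lacked labelled fibronectin entirely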
#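 Assay system: AH1F fibroblasts assembling fluorescent fibronectin matrix; Amount: 10000 AH1F cells per well; Buffer or medium: DMEM, 2% serum; Probe or stimulus: Alexa488-fibronectin, 24 nM final in well; Doses: single compound dose, delivered by pin transfer; Incubation: 1 h adhesion, overnight exposure; Measured by: fluorescence 485/525 nm; Read-out: fibronectin deposition inhibition.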
# SIRT5 inh = SIRT5 desuccinylase inhibitors, primary screen, biochemical, fluorescence imaging, single point, set 5; AID 652115, 2013; Purified SirT5, succinyl-peptide AMC, trypsin-coupled fluorescence; inhibition, % at 15 µM; NAD-dependent protein deacylase sirtuin-5, mitochondrial (Homo sapiens), Q9NXA8; 330,000 tested, 1.1% active; in the data active means inhibition above about 15%
# Target sequence (Q9NXA8 whole entry, looked up): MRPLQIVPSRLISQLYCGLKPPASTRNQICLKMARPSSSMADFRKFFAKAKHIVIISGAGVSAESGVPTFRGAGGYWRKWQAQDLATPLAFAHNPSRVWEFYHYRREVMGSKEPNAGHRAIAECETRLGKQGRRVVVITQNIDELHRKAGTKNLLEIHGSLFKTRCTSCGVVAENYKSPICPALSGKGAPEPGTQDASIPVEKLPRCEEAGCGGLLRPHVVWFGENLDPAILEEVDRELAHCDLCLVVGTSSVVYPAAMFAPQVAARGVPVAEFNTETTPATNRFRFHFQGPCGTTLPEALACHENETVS
# Statin myotox sup = suppressors of statin myotoxicity in C2C12 myotubes, primary screen, cell-based, single point, plate reader | C2C12 myotubes + simvastatin, ATP luminescence, 48 h; scaled: DMSO 0, geranylgeraniol control 100 | rescue of ATP level, % at 7.49 µM | 330,000 tested, 0.78% active | AID 602340, 2012;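 active means mean ATP rescue above about 67%, or every replicate alone reaching that limit, limit read from the data, passing the limit was not always enough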;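 further: myotubes were challenged with 10 µM simvastatin during compound exposure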
# E-selectin induc = E-selectin induction in HUVECs, primary screen, imaging, HUVEC, immunofluorescence imaging, single point; P16581; normalized: neutral wells 0, TNF-alpha wells 100; activation, % at 7.58 µM; 260,000 tested, 0.37% active; AID 686992, 2013;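 active means mean E-selectin-positive cell signal at least 10% of the positive control, reached in at least 60% of replicates, without over 20% cell loss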
#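 System: HUVEC / Compound: single concentration / Signal: immunofluorescence imaging / Read-out: percent E-selectin-positive cells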
# Ecoli rRNA inh = reduced GFP signal of wild-type E. coli, primary screen, bacterial rRNA inhibitor project, GFP/RFP fluorescence, OD600, single point; E. coli WT GFP vs humanized-ribosome RFP mutants, 24 h; active compounds read low; DMSO median 0, no signal -100; GFP signal change (wild-type ribosome), % (no concentration beside the values); 350,000 tested, 1.6% active; AID 720706, 2013;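 active means significant combined selectivity score with lowered wild-type GFP, culture density cut under 30%, mutant RFP and density less affected; inactive means any of these conditions unmet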
# FGF22 binding = binders of human FGF22 protein, primary screen, FGF22 synaptogenesis inhibitor project, biophysical, thermal shift, single point | Fibroblast growth factor 22 (Homo sapiens), Q9HCT0 | recombinant FGF22 thermal shift, SYPRO orange fluorescence; percent of sucrose octasulfate shift, DMSO zero | activity (Tm shift, normalised), % at 9.99 µM | 340,000 tested, 1.5% active | AID 651658, 2012;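 active means mean Tm shift, scaled 0 neutral to 100 positive control, at about 1.3% or above, every replicate too, limit read from the data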
# Target sequence (Q9HCT0 whole entry, looked up): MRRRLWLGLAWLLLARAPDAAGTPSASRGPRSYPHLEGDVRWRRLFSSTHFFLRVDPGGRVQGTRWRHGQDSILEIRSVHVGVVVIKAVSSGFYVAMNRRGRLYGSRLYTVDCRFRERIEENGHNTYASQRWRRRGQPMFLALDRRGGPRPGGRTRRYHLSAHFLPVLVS
# Numbers without * were called inactive; ? = inconclusive; . = no result given.
SMILES,FN deposition inh,SIRT5 inh,Statin myotox sup,E-selectin induc,Ecoli rRNA inh,FGF22 binding
C[C@H]1CN(C)C(=O)c2cc(NS(C)(=O)=O)ccc2O[C@@H]1CN(C)S(C)(=O)=O,-6,.,.,.,-1,.
C[C@@H]1CN([C@H](C)CO)C(=O)CCCn2nncc2CO[C@H]1CN(C)Cc1ccc(Cl)c(Cl)c1,13,8,11,0,4,0
O=C(Nc1cccc(Cl)c1)N[C@@H]1CC[C@@H](CCNC(=O)C2CCC2)O[C@@H]1CO,.,0,-5,0,-6,0
COc1ccc(C[C@@H]2CCn3cc(nn3)COC[C@H](c3ccccc3)NC2=O)cc1,-1,.,.,.,-1,.
C[C@@H]1CN([C@@H](C)CO)C(=O)c2cc(NS(=O)(=O)c3ccccc3)ccc2O[C@@H](C)CCCCO[C@H]1CN(C)S(=O)(=O)c1ccc(Cl)cc1,-13,16*,.,1,-1,0
CCCCn1c(N)c(Sc2ccc(Cl)cc2)c(=O)[nH]c1=O,.,1,21,.,-21*,0
N#CCCN(C(=O)CN1c2cccc3cccc(c23)S1(=O)=O)c1ccccc1,0,.,11,0,6,43*
Cc1c(Cc2ccccc2)c(=O)oc2c(C)c(OC(C)C(=O)NCC3CCC(C(=O)O)CC3)ccc12 (centres undefined),.,-14,8,.,-21*,0
CC(=O)Nc1cccc2c1O[C@H](CN(C)S(C)(=O)=O)[C@@H](C)CN(C)C2=O,6,.,.,.,-1,.
Nc1nc(N)c(C=Nc2ccc(Br)cc2)c(Nc2ccc(Br)cc2)n1,4,-5,0,.,-25*,0
COc1ccc(S(=O)(=O)Nc2ccc3c(c2)C(=O)N([C@H](C)CO)C[C@@H](C)[C@H](CN(C)Cc2ccc(C(F)(F)F)cc2)OCCCC[C@@H](C)O3)cc1,-13,2,.,0,-5,0
Cc1ccc(-c2ccc3c(c2)O[C@H](CN(C)Cc2cccnc2)[C@H](C)CN([C@@H](C)CO)S3(=O)=O)cc1,1,15*,-20,-1,-28,0
C[C@@H]1CN([C@@H](C)CO)C(=O)Cc2cc(NC(=O)Nc3ccc4c(c3)OCO4)ccc2O[C@H]1CN(C)C,.,0,19,384*,-2,0
C[C@@H]1CN([C@H](C)CO)C(=O)c2cccc(NS(=O)(=O)c3cccs3)c2O[C@@H]1CN(C)C(=O)Nc1ccc(C(F)(F)F)cc1,.,10,45,-3,-24,0
CCNC(=O)[C@H]1[C@H](CO)[C@H]2Cn3c(ccc(C4=CCCC4)c3=O)[C@@H]1N2C(=O)C1CC1,.,-20,-5,1,3,0
c1ccc(-c2ccnc3ncnn23)nc1,-5,.,.,.,.,.
C[C@@H]1CN([C@@H](C)CO)C(=O)c2cc(NS(=O)(=O)c3cccs3)ccc2O[C@@H](C)CCCCO[C@@H]1CN(C)C(=O)c1ccccc1,-19,-3,36,.,0,0
Cn1cnc2c(NCc3ccco3)ncnc21,.,30*,8,.,2,0
COc1cccc(-c2nnc(N(C)C(=O)C3CCOC3)s2)c1 (centres undefined),-1,.,97*,.,.,.
COc1cccc(C(=O)Nc2ccc3c(c2)C(=O)N(C)[C@H]2CC[C@H](CC(=O)NCC4CC4)O[C@@H]2CO3)c1,-13,1,13,0,-2,0
COc1cccc(S(=O)(=O)Nc2ccc3c(c2)[C@H]2C[C@H](CC(=O)NCCc4ccccc4)O[C@@H](CO)[C@H]2O3)c1,.,-1,14,0,-4,0
S=C(NN=C(c1ccccc1)c1ccccn1)N(Cc1ccccn1)Cc1ccccn1,3,-3,.,0,-14,-1
CCc1ccc2c(CN3CCC(C(=O)OC)CC3)cc(=O)oc2c1,-7,-1,?,.,-22*,0
O=C(NC1CCCCC1)C1c2ccccc2OCC(=O)N1Cc1ccco1 (centres undefined),-5,16*,.,1,0,0
C[C@@H]1CN([C@H](C)CO)S(=O)(=O)c2ccc(-c3cccc(C#N)c3)cc2O[C@@H]1CN(C)C(=O)c1ccc(F)cc1,.,1,-16,0,-14,-1
SMILES,FN deposition inh,SIRT5 inh,Statin myotox sup,E-selectin induc,Ecoli rRNA inh,FGF22 binding
Cc1noc(C)c1NC(=O)Nc1cccc2c1O[C@@H](CN(C)S(C)(=O)=O)[C@@H](C)CN([C@@H](C)CO)C2=O,.,?,.,-1,-3,0
COc1ccc(S(=O)(=O)N(C)C[C@@H]2Oc3ccc(NC(=O)Nc4ccc5c(c4)OCO5)cc3CC(=O)N([C@@H](C)CO)C[C@@H]2C)cc1,.,.,-159,-13,3,0
Cc1ccccc1C(=O)NC1CCN(CC(=O)Nc2ccc3c(c2)OCCO3)CC1,-4,-1,.,.,15,43
CNC(=O)C[C@H]1CC[C@@H]2[C@H](COc3ccc(NC(=O)c4ccc(F)cc4)cc3C(=O)N2C)O1,-4,-2,1,0,2,0
C[C@@H]1CN([C@@H](C)CO)C(=O)c2cc(NS(=O)(=O)c3ccc(F)cc3)ccc2O[C@@H]1CN(C)Cc1ccc(-c2ccccc2)cc1,.,13,23,0,1,-1
CC(=O)Nc1ccc(/C(N=Nc2ccccc2)=N/N=C(N)N)cc1,.,.,.,0,-20*,0
O=[N+]([O-])c1cc2c(c(CSc3ncccn3)c1)OCOC2,-6,0,.,3,7,0
O=c1ccc(-c2nc3ccccc3n2Cc2ccccc2Cl)c[nH]1,-3,0,-7,-1,-19,43*
O=C(C[C@H]1CC[C@@H]2[C@H](COC[C@H](O)CN2S(=O)(=O)c2ccccc2)O1)NCCN1CCCC1,-6,3,.,0,-1,.
Cc1ccc(SCc2cn3c(C)csc3n2)cc1,.,-3,-11,.,-51*,0
O=S(=O)(c1cccs1)N1CCCCN2[C@H](CO)[C@H](c3ccc(C4=CCCCC4)cc3)[C@@H]2C1,.,18*,.,.,.,-1
CC(C)NC(=O)NNC(=O)c1nn(-c2ccc(F)cc2)ccc1=O,0,22*,.,0,1,0
Cc1ccccc1CNC(=O)c1ccccc1NS(C)(=O)=O,6,27*,.,.,7,0
C[C@H](CO)N1C[C@H](C)[C@H](CN(C)S(=O)(=O)c2cn(C)cn2)Oc2ncc(-c3cccc(F)c3)cc2C1=O,0,-2,-2,0,-4,0
COc1ccc(NC(=O)Nc2ccc3c(c2)C(=O)N([C@H](C)CO)C[C@@H](C)[C@@H](CN(C)C(=O)Nc2ccc(C(F)(F)F)cc2)O3)cc1,.,15*,-2,-5,-8,0
COc1cccc(CN(C)CCCn2cnc3c(SC)ncnc32)c1,2,15*,-5,0,-2,0
C[C@@H]1CN([C@@H](C)CO)S(=O)(=O)c2ccc(C#CCN(C)C)cc2O[C@H]1CN(C)Cc1ccccc1F,.,-40,-132,0,-31,0

# From PubChem BioAssay
